Laboratory results taken from ChEMBL document CHEMBL5678798 (Clin Cancer Res, 2009).
Active and inactive are the calls of the source. The rule behind the calls is not given here.

Tests used:
[1] = biological target: Tyrosine-protein kinase Lyn (Homo sapiens) (UniProt P07948); test: Inhibition of N-terminal His6-tagged recombinant full-length human Lyn expressed in Sf21 cells at 3 uM by filter binding assay relative to control
Procedure, shortened: (§1)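 Outsourced single-concentration screen in a commercial panel of 233 protein kinases, run as radiometric filter-binding activity assays. Test agent was tested at 0.3 or 3 µmol/L, as given in each line, from a 10 mmol/L DMSO stock. Activity is expressed as percent inhibition relative to control.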

[2] = biological target: Mitogen-activated protein kinase 8 (Homo sapiens, UniProt P45983); test: Inhibition of JNK1 (unknown origin)
[3] = Inhibition of […] N-terminal 6His-tagged full length human P110delta/full length human p85beta expressed in baculovirus infected Sf21 cells at 0.3 uM by filter binding assay relative to control; settings: condition cancer
[4] = biological target: Serine/threonine-protein kinase MRCK beta (Homo sapiens) (UniProt Q9Y5S2); test: Inhibition of N-terminal His6-tagged recombinant human MRCKbeta (1 to 473 residues) expressed in baculovirus infected Sf21 cells at 0.3 uM by filter binding assay relative to control
[5] = biological target: Insulin receptor (Mus musculus) (UniProt P15208); settings: CD-1, dose 30.0 mg/kg, route po, time 21.0 day
Sequence of Insulin receptor (Mus musculus) (P15208 28-748 limits assumed): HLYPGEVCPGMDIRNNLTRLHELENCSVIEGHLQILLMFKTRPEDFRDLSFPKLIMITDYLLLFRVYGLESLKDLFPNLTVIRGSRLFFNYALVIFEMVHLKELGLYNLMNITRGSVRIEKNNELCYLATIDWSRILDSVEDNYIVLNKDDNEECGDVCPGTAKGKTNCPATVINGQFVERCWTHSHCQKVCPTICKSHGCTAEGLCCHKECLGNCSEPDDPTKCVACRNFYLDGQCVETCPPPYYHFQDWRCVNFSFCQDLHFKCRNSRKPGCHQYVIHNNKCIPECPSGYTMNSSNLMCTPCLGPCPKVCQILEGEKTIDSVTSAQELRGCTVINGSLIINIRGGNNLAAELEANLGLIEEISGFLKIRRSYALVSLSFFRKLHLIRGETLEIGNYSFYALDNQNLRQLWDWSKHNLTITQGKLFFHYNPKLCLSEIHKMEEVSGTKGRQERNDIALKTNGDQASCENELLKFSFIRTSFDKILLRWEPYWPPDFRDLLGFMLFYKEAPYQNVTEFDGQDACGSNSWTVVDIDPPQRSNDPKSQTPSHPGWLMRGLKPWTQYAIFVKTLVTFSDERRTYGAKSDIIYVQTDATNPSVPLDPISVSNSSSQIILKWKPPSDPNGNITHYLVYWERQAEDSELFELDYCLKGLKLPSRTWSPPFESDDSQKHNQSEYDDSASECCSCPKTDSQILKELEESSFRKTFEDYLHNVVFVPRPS
Sequence of Insulin receptor (Mus musculus) (P15208 753-1372 limits assumed): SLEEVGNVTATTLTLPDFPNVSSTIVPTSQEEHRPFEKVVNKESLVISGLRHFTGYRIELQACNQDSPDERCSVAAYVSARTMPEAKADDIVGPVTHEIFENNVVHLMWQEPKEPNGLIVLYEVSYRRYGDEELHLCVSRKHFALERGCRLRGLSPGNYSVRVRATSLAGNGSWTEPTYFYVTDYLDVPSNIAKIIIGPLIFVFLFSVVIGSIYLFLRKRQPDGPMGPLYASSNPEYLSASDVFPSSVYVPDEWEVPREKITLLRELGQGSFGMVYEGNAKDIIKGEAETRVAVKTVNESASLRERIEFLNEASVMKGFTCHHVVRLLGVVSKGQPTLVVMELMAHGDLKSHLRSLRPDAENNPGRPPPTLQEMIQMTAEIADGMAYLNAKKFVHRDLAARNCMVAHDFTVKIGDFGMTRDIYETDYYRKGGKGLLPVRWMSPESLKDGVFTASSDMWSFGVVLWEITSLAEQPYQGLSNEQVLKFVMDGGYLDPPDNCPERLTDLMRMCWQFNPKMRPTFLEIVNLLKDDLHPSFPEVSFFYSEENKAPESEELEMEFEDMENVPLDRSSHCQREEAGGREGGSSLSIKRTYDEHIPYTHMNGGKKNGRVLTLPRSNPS

[6] = Antiproliferative activity against human TC71 cells assessed as reduction in cell viability after 72 hrs by CellTiter-Glo assay; format: functional, cell-based; settings: TC-71, 72 h
Procedure, shortened: (§2)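 Cells seeded in 96-well plates, left overnight at 37°C, then exposed to a range of test concentrations for 72 h. Viability read by CellTiter-Glo luminescence; IC50 from four-parameter curve fit. Lines kept at 37°C, 5% CO2, in recommended growth medium.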

[7] = Inhibition of CDK2/CyclinA (unknown origin); set-up: species or system Homo sapiens
[8] = tested on: NCI-H929; test: Induction of cell cycle arrest in human NCI-H929 cells assessed as decrease in cells accumulation at S phase at 0.03 to 10 uM incubated for 24 to 48 hrs by propidium iodide staining based flow cytometric analysis; format: functional; settings: dose 0.03-10 µM, time lower 24.0 hrs, time upper […]
Procedure, shortened: (§3)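 COLO 205, MCF-7 or NCI-H929 cells seeded in 96-well plates overnight at 37°C, then exposed to DMSO or increasing compound concentrations for 24 or 48 h. Fixed and stained with propidium iodide (Vindelov method), then analysed by flow cytometry for sub-G1, G1, S and G2-M fractions. Experiment repeated twice.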

[9] = biological target: Protein kinase C iota type (Homo sapiens) (UniProt P41743); test: Inhibition of N-terminal His6-tagged recombinant full-length human PKCiota expressed in Sf21 cells at 3 uM by filter binding assay relative to control; procedure, shortened: as §1
Sequence of Protein kinase C iota type (Homo sapiens) (P41743 whole entry, the tested form may be a part): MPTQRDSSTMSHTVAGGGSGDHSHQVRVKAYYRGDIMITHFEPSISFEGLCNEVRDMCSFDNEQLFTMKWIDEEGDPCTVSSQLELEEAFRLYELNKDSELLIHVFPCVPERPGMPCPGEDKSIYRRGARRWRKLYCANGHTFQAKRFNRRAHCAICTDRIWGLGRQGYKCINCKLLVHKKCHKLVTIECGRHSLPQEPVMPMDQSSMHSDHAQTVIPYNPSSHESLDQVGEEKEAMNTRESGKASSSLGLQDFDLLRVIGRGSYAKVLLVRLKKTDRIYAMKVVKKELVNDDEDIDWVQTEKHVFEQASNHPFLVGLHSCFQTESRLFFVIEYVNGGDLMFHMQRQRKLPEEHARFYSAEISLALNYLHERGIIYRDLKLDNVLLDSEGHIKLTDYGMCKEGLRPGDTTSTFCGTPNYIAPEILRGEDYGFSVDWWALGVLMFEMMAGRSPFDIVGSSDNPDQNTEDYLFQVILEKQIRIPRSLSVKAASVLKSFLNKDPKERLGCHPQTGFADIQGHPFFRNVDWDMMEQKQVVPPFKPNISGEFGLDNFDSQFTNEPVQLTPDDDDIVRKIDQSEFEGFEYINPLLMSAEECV

[10] = biological target: Fibroblast growth factor receptor 4 (Homo sapiens) (UniProt P22455); test: Inhibition of N-terminal His6-tagged recombinant human FGFR4 (442 to 755 residues) expressed in baculovirus infected Sf21 cells at 0.3 uM by filter binding assay relative to control
Sequence of Fibroblast growth factor receptor 4 (Homo sapiens) (P22455 22-802 limits assumed): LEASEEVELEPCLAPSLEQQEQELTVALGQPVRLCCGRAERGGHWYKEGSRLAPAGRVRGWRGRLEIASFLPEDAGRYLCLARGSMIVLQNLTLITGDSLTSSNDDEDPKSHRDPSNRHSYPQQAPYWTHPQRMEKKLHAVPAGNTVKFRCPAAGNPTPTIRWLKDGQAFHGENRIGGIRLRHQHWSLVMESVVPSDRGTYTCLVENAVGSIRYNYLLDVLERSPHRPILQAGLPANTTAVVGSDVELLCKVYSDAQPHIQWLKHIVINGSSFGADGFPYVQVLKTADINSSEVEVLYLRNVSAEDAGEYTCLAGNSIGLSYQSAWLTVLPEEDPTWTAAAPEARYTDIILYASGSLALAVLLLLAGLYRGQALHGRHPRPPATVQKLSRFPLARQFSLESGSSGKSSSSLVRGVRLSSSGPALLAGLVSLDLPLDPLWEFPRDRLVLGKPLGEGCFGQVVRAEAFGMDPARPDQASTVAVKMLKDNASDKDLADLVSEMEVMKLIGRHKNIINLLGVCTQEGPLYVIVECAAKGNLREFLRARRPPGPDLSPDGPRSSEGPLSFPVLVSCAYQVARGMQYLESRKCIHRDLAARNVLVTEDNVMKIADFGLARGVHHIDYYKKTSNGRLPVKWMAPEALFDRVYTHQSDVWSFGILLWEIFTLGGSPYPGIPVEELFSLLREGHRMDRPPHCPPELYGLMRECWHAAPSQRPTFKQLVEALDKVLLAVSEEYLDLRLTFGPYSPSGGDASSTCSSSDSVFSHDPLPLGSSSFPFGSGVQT

[11] = Antitumor activity against mouse NIH-3T3/LISN cells implanted in nu/nu CD-1 mouse assessed as reduction in tumor growth at 30 mg/kg, po administered twice daily for 21 days relative to control; format: functional; settings: 504 h, time 21 day, read-out: TGI
Procedure, shortened: (§4)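 Exponentially growing cells implanted s.c. in the right flank of 8–10-wk-old female athymic nu/nu CD-1 mice. At 150–200 mm3, block-randomized by tumor size into groups of eight. Oral dosing once or twice daily for 21 d; vehicle 20% sulfobutylether-β-cyclodextrin, pH 3.5. Calipers twice weekly; volume = length×width²/2. Growth inhibition = 100×[1 − treated growth/vehicle growth].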

[12] = biological target: MAP kinase-activated protein kinase 5 (Homo sapiens) (UniProt Q8IW41); test: Inhibition of N-terminal His6-tagged recombinant human full-length PRAK expressed in baculovirus infected Sf21 cells at 3 uM by filter binding assay relative to control
[13] = tested on: MOLP-8; test: Antiproliferative activity against human MOLP8 cells assessed as reduction in cell viability after 72 hrs by CellTiter-Glo assay; format: functional, cell-based; settings: MOLP-8, 72 h; procedure, shortened: as §2
[14] = biological target: RAC-alpha serine/threonine-protein kinase (Homo sapiens, UniProt P31749); test: Inhibition of AKT1 (unknown origin)
[15] = tested on: COLO 205; test: Induction of cell cycle arrest in human COLO 205 cells assessed as cells accumulation at G2 phase at 1 umol/L incubated for 48 hrs by propidium iodide staining based flow cytometric analysis (reference value: 22%); format: functional; settings: dose 1 µmol/L, at 1 µM; procedure, shortened: as §3
[16] = Toxicity in nu/nu CD-1 mouse xenografted with human COLO 205 cells assessed as reduction in body weight at 30 mg/kg, po administered twice daily for 21 days relative to control; format: organism-based; set-up: scale not given: the % may be the effect or the level left; settings: in vivo, 504 h, time 21 day
[17] = biological target: Insulin receptor (Mus musculus) (UniProt P15208); settings: CD-1, dose 30.0 mg/kg, route po, time 21.0 day; remark: listed apart in the source
[18] = tested on: MCF7; test: Induction of cell cycle arrest in human MCF7 cells assessed as decrease in cells accumulation at G2/M phase at 0.03 to 10 uM incubated for 24 to 48 hrs by propidium iodide staining based flow cytometric analysis; format: functional; settings: dose 0.03-10 µM, time lower 24.0 hrs, time upper […]; procedure, shortened: as §3
[19] = tested on: HT-29; test: Antitumor activity against human HT-29 cells xenografted in nu/nu CD-1 mouse assessed as reduction in tumor growth at 30 mg/kg, po for 21 days relative to control; format: functional; settings: HT-29, 504 h, time 21 day, read-out: TGI; procedure, shortened: as §4
[20] = biological target: Inhibitor of nuclear factor kappa-B kinase subunit alpha (Homo sapiens, UniProt O15111); test: Inhibition of IKK1 (unknown origin)
[21] = biological target: RAC-beta serine/threonine-protein kinase (Homo sapiens, UniProt P31751); test: Inhibition of AKT2 (unknown origin)
[22] = biological target: Death-associated protein kinase 2 (Homo sapiens) (UniProt Q9UIK4); test: Inhibition of N-terminal GST-tagged recombinant human full length DAPK2 expressed in baculovirus infected Sf21 cells at 0.3 uM by filter binding assay relative to control; procedure, shortened: as §1
[23] = biological target: Fibroblast growth factor receptor 2 (Homo sapiens) (UniProt P21802); test: Inhibition of N-terminal, His6-tagged recombinant human FGFR2 (456 to 765 residues) expressed in baculovirus infected Sf21 cells at 0.3 uM by filter binding assay relative to control
Sequence of Fibroblast growth factor receptor 2 (Homo sapiens) (P21802 22-821 limits assumed): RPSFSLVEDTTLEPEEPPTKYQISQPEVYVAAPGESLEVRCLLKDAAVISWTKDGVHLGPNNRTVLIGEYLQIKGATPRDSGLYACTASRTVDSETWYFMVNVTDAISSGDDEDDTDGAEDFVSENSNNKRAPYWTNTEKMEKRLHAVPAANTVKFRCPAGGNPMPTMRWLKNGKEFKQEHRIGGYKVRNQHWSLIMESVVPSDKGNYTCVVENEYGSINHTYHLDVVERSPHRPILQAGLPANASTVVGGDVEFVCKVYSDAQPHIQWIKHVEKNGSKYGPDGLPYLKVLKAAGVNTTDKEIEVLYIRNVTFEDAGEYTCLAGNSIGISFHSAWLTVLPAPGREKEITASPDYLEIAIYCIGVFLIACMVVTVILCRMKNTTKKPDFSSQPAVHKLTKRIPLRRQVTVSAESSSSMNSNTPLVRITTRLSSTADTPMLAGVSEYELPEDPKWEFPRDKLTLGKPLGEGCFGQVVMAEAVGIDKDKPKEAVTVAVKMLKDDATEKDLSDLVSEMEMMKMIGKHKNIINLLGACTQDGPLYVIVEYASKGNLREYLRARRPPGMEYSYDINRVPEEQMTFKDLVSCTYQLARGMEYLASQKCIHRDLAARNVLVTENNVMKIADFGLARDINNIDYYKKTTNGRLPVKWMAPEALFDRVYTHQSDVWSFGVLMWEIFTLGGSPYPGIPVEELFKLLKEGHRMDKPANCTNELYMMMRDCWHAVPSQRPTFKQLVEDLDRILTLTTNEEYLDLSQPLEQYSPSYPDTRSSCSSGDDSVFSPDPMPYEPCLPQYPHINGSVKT

[24] = biological target: Activin receptor type-2B (Homo sapiens, UniProt Q13705); test: Inhibition of ActRIIB (unknown origin)
Sequence of Activin receptor type-2B (Q13705 whole entry): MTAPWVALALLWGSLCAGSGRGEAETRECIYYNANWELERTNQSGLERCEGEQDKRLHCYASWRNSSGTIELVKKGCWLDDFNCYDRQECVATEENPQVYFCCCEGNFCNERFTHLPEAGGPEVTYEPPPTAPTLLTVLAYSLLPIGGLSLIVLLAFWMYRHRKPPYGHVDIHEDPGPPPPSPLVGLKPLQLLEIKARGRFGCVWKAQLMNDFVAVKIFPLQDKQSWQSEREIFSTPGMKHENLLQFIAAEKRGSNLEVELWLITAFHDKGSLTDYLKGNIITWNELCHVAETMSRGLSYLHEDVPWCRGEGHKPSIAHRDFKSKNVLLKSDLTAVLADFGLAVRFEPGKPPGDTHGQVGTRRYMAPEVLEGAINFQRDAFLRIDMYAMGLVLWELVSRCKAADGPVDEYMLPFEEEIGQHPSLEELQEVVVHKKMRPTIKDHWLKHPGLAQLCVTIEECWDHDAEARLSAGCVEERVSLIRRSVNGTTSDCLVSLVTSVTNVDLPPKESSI

[25] = tested on: MCF7; test: Induction of cell cycle arrest in human MCF7 cells assessed as increase in cells accumulation at G1 phase at 0.03 to 10 uM incubated for 24 to 48 hrs by propidium iodide staining based flow cytometric analysis; format: functional; settings: dose 0.03-10 µM, time lower 24.0 hrs, time upper […]; procedure, shortened: as §3
[26] = tested on: A549; test: Antiproliferative activity against human A549 cells assessed as reduction in cell viability after 72 hrs by CellTiter-Glo assay; format: functional, cell-based; settings: A549, 72 h; procedure, shortened: as §2
[27] = biological target: Serine/threonine-protein kinase tousled-like 2 (Homo sapiens) (UniProt Q86UE8); test: Inhibition of N-terminal 6His-tagged recombinant human TLK2 (388 to end residues) expressed in baculovirus infected Sf21 cells at 3 uM by filter binding assay relative to control; procedure, shortened: as §1
Sequence of Serine/threonine-protein kinase tousled-like 2 (Homo sapiens) (Q86UE8 whole entry, looked up): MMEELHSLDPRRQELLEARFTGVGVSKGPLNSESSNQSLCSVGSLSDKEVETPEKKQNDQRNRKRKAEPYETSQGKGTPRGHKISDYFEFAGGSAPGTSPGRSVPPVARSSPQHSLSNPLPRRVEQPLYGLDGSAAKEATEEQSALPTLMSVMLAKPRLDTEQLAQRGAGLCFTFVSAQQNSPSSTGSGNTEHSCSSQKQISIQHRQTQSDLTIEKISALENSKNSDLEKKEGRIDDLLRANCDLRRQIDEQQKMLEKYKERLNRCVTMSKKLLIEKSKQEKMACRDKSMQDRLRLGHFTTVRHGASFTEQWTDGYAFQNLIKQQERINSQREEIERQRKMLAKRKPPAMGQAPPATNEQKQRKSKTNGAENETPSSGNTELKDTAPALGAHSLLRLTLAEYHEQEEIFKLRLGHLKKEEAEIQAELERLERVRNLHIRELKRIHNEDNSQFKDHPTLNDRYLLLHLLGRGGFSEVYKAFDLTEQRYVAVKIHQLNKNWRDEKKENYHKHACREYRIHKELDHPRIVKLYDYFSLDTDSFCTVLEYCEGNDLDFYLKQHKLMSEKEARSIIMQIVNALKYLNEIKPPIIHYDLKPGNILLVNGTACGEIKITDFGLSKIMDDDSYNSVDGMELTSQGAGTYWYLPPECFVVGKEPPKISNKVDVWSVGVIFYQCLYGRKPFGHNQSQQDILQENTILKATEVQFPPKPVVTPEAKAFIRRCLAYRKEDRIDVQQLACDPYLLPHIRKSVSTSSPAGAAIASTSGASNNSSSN

**Q.** With CCc1cc(Nc2nccc(-c3c(-c4ccc(OC)c(C(=O)Nc5c(F)cccc5F)c4)nc4ccccn34)n2)c(OC)cc1N1CCC(N2CCN(S(C)(=O)=O)CC2)CC1 as the molecule, how does the inhibition [1] read?
**A.** 37%

**Q.** And the IC50 [2]?
**A.** > 10 µM

**Q.** What about the inhibition at 0.3 µM [3] of the same molecule?
**A.** 1%

**Q.** What about the inhibition [4] of the same molecule?
**A.** -10%

**Q.** What about the inhibition [5] of the same molecule?
**A.** inactive

**Q.** And the IC50 [6]?
**A.** 0.035 µM

**Q.** What about the IC50 [7] of the same molecule?
**A.** > 10 µM

**Q.** And the Activity [8]?
**A.** Active

**Q.** And the inhibition [9]?
**A.** 0%

**Q.** And the inhibition [10]?
**A.** 21%

**Q.** What about the inhibition in vivo at 30 mg/kg [11] of the same molecule?
**A.** 98%

**Q.** What about the inhibition [12] of the same molecule?
**A.** 35%

**Q.** What about the IC50 [13] of the same molecule?
**A.** 0.096 µM

**Q.** And the IC50 [14]?
**A.** > 10 µM

**Q.** What about the Activity [15] of the same molecule?
**A.** 12%

**Q.** What about the Activity [16] of the same molecule?
**A.** > 20%

**Q.** And the inhibition [17]?
**A.** inactive

**Q.** What about the Activity [18] of the same molecule?
**A.** Active

**Q.** And the inhibition in vivo at 30 mg/kg [19]?
**A.** 47%

**Q.** What about the IC50 [20] of the same molecule?
**A.** 13 µM

**Q.** And the IC50 [21]?
**A.** > 10 µM

**Q.** What about the inhibition [22] of the same molecule?
**A.** 1%

**Q.** What about the inhibition [23] of the same molecule?
**A.** 21%

**Q.** And the IC50 [24]?
**A.** > 10 µM

**Q.** And the Activity [25]?
**A.** Active

**Q.** And the IC50 [26]?
**A.** > 20 µM

**Q.** And the inhibition [27]?
**A.** 0%
